Screens deposited in PubChem by several laboratories.
ABCB6 inh 2: inhibitors of human ABC transporter ABCB6 | Q9NP58 | K562-ABCB6 porphyrin accumulation, flow cytometry, 1 h; stronger effect = lower value | fluorescence ratio to DMSO, % at 10 µM | 0.19% of 360,000 active | AID 602162;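 active means fluorescence ratio to DMSO below 75%, the collection mean minus 3 SD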;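 further: signal is porphyrin accumulated inside mitochondria; 100% equals median channel fluorescence of DMSO control wells; lower ratio means ABCB6 inhibition with less porphyrin fluorescence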
HSV replic up: increases HSV replication in cells; 0.005% of 220,000 active; maximum fold increase; HSV replication augmentation in cells, fold increase; in the data active means maximum fold increase above about 1.5; tested in PC3 cells
p97 inhibitor: human p97 ATPase inhibition; inhibition, % at 8 µM; recombinant p97 ATPase, Kinase-Glo ATP luminescence, 3 h; P55072; 0.42% of 220,000 active; in the data active means inhibition above about 15%;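 further: 0% = DMSO vehicle and 100% = wells lacking enzyme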
ABCB1 inh: human ABCB1 inhibition, ABCG2 as counter-screen. P08183. CCRF-Adr cells, JC-1 efflux, flow cytometry. inhibition, % at 6.6 µM. 0.067% of 190,000 active; in the data active means inhibition above about 40%;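 further: 0% = vehicle and 100% = reference inhibitor; higher value means more JC-1 retained so stronger ABCB1 efflux block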
ABCG2 inh: blocks JC-1 efflux by human ABCG2 transporter; Q9UNQ0; IgMXP3 cells, flow cytometry; inhibition, % at 6.6 µM; 0.1% of 190,000 active;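 active means inhibition above 80%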;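 further: 0% = DMSO and 100% = nicardipine control wells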
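Measure – % inhibition of efflux relative to nicardipine and DMSO · Test system – ABCG2 IgMXP3 and barcoded ABCB1 CCRF-Adr cell mix · Control set – nicardipine as high control, DMSO as low control · Compound – one concentration, 6.6 µM final · Signal – flow cytometry of retained JC-1 fluorescence · Timing – 10 min exposure at 25 °C with rotation, no wash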
Rad51 HR inh: blocks human Rad51 in homologous recombination; inhibition, % at 10 µM; hRad51 DNA strand exchange, fluorescence dequenching; Q06609; 0.085% of 200,000 active;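 active means inhibition above 40% at the single screening dose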;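 further: 0% = DMSO control wells and 100% = blanks with heterologous ssDNA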
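material = hRad51 filaments on single-stranded DNA | timing = filaments 15 min 37 °C, then compound 30 min | signal = FRET fluorescence dequenching, excitation 485 nm, emission 520 nm | benchmarks = control wells and blank wells on each plate | evaluation = percent inhibition relative to plate controls and blanks | compound = 10 µM final, single point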
ABCB6 inh CP1: blocks the human ABCB6 transporter. shares compounds with ABCB6 inh 2. K562-ABCB6 porphyrin accumulation, flow cytometry, 1 h; stronger effect = lower value. ratio response (% of DMSO), % at 10 µM. 700 tested, under 10 active. AID 602430;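 active means repeat-averaged ratio response below 75% of DMSO, the collection mean minus 3 SD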;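 further: median porphyrin fluorescence at 575 nm with 488 nm excitation from mitochondria; lower ratio means less porphyrin signal so ABCB6 inhibition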
An asterisk follows results filed as active; i = inactive; / = no result given. The list is not random: actives were taken first. Their share in the collection is about 0.55%.

SMILES | ABCB6 inh 2 | HSV replic up | p97 inhibitor | ABCB1 inh | ABCG2 inh | Rad51 HR inh | ABCB6 inh CP1
COCCOC(=O)c1[nH]c2c(c1C)C(=O)CC(c1cc(OC)c(OC)c(OC)c1)C2 (centres undefined) | 71* | / | / | / | / | / | 96
CC(OC(=O)C1CC1)C(=O)Nc1cc(Cl)cc(Cl)c1 (centres undefined) | 97 | / | / | / | / | / | /
O=C1N[C@@H](Cc2ccccc2)C(=O)N1CCN1CCOCC1 | 48* | i | -4 | -1 | 2 | 5 | 97
CCCCOC(=O)c1[nH]c2c(c1C)C(=O)CC(c1cc(OC)c(OC)c(OC)c1)C2 (centres undefined) | 98 | i | -5 | 10 | 19 | -6 | /
CCOC(=O)c1ccc(S(=O)(=O)N2CC(=O)Nc3ccccc32)cc1 | 68* | / | / | / | / | / | 106
CCOc1ccc2nc(SCC(=O)NCc3ccccc3OC)[nH]c2c1 | 72* | / | / | / | / | / | 103
Cc1cc(Br)ccc1SCC(=O)OC/C(O)=C(\C#N)c1nc2ccccc2[nH]1 | 101 | i | 7 | / | / | -14 | /
N#Cc1ccsc1NC(=O)COC(=O)c1ccc(NC(N)=O)cc1 | 74* | i | 1 | 0 | -3 | -6 | 98
Cc1ccc(S(=O)(=O)N(C)CC(=O)NCCCn2ccnc2)cc1 | 61* | / | / | / | / | / | 101
Cc1cc(NC(=O)CSc2nnnn2-c2ccc(C)c(Cl)c2)no1 | 72* | / | / | / | / | / | 99
Cc1ccc(NC(=O)C2C(c3ccccc3)C2(Cl)Cl)c(C)c1 (centres undefined) | 92 | i | -1 | 0 | 1 | -1 | /
O=C(Cn1cc(C(=O)c2cccs2)c2ccccc21)NC1CCCCC1 | 60* | i | -1 | 2 | 3 | 3 | 100
CCCC(NC(=O)CCl)c1ccccc1 (centres undefined) | 86 | i | 2 | 0 | 4 | -5 | /
COc1ccc(N(CC(=O)Nc2c(C)n(C)n(-c3ccccc3)c2=O)S(=O)(=O)c2ccc(F)cc2)cc1 | 93 | i | -3 | 1 | 2 | 7 | /
O=C(Nc1ccc(Oc2ccccc2)cc1)c1csc([C@@H]2O[C@H](CO)[C@H](O)[C@H](O)[C@H]2O)n1 | 92 | / | / | / | / | / | /
O=C(O)C1CCN(S(=O)(=O)c2ccc(Cl)s2)CC1 | 94 | / | / | / | / | / | 97
COc1ccc(-c2nnc(SCC(=O)N3CCc4ccccc4C3)o2)cc1 | 56* | i | 0 | 0 | 0 | -5 | 101
CC1(C)N=C(N)N=C(N)N1c1ccc(Oc2ccc(Cl)cc2)c(Cl)c1 | 98 | / | / | / | / | / | /
Cc1noc(C)c1CSc1ccc(Br)cc1 | 71* | i | 4 | 1 | 3 | / | 100
OCCNc1c2ccccc2nc2c(F)c(F)c(F)c(F)c12 | 71* | / | 12 | 2 | 2 | -9 | 109
Nc1ccc2oc(-c3ccccc3Cl)cc(=O)c2c1O | 96 | i | 10 | 1 | 11 | -4 | /
O=C(CCc1nc(-c2ccccc2Cl)no1)NC1CCCC1 | 99 | / | / | / | / | / | /
O=C(CC[C@H]1O[C@@H](n2cnc3c(NC(=O)c4ccccc4)ncnc32)[C@H](O)[C@@H]1O)NCc1cccc2ccccc12 | 95 | / | / | / | / | / | /
CCCCc1ccc(S(=O)(=O)NC(=O)C2(C)CCN2C(=O)Cc2ccccc2)cc1 (centres undefined) | 100 | / | / | / | / | / | 97
COc1ccc(S(=O)(=O)n2nc(-c3cc(OC)c(OC)c(OC)c3)cc2N)cc1OC | 105 | i | 4 | 1 | 6 | -1 | /
SMILES | ABCB6 inh 2 | HSV replic up | p97 inhibitor | ABCB1 inh | ABCG2 inh | Rad51 HR inh | ABCB6 inh CP1
Cc1ncc([N+](=O)[O-])n1CC(=O)Nc1cc(Cl)ccc1Cl | 10* | / | / | / | / | / | 98
CNc1nc(NCc2ccccc2)c2ccccc2n1 | 97 | / | / | / | / | / | /
CC1=C(C(=O)N(C(C)C)C(C)C)CC(CC(=O)NCc2cccc3ccccc23)C(=O)N1Cc1ccc(C(C)(C)C)cc1 (centres undefined) | 98 | / | / | / | / | / | /
CCOc1ccccc1N(C)C(=O)c1sc2ncn(CC(=O)N3CCCCC3C)c(=O)c2c1C (centres undefined) | 172 | / | / | / | / | / | 100
Cc1ccc(C(=O)OCC(=O)NCc2ccccc2)cc1S(=O)(=O)N1CCCCC1 | 96 | / | / | / | / | / | /
COC(=O)C1C(=O)C2=C(CC1C)NC(C)=C(C(=O)OC(C)C)C2c1ccc(OC)c(O)c1 (centres undefined) | 73* | i | 4 | 0 | 0 | -5 | 101
CN1CCN(C(=O)CCc2nnc3ccc(N4CCC5(CC4)OCCO5)nn23)CC1 | 97 | / | / | / | / | / | 100
O=C(NC1(O)C(=O)c2ccccc2C1=O)c1ccccc1 | 107 | i | 9 | 0 | -7 | 10 | /
Cc1ccccc1N1C(=O)[C@@H]2Cc3ccccc3CN2C1=O | 68* | i | 3 | 1 | 6 | -12 | 98
Cn1nc(-c2ccccc2)c(CO)c1Oc1ccc(F)cc1 | 69* | i | -4 | 1 | 6 | -5 | 104
Cc1cc(C)cc(NC(=O)COc2coc(CN3CCc4ccccc4C3)cc2=O)c1 | 93 | / | / | / | / | / | /
COc1ccc(Cl)cc1CC=NNC(=O)c1ccncc1 | 104 | / | / | / | / | / | /
Cc1cc(C)cc(NC(=O)c2cc3c(=O)n4ccccc4nc3s2)c1 | 91 | / | / | / | / | / | 97
CCOC(=O)c1c(C)[nH]c(C)c1C(=O)COC(=O)[C@@H](NC(=O)c1ccco1)C(C)C | 95 | / | / | / | / | / | /
O=C(c1ccc(COc2ccccc2Cl)o1)N1N=C(C(F)F)CC1(O)C(F)F (centres undefined) | 96 | i | -3 | 1 | 5 | 1 | 100
O=C(Nc1ccc2c(c1)OCO2)c1ccc2sc([C@@H]3O[C@H](CO)[C@H](O)[C@H](O)[C@H]3O)nc2c1 | 99 | / | / | / | / | / | /
COc1ccc(/C=N/NC(=O)c2ccc(C)cc2)cc1CN1CCN(c2ccc(F)cc2)CC1 | 101 | i | 3 | 14 | 3 | / | /
